We go through ten molecules from paper PMC6071920 (MedChemComm, 2016).

The structures appear in SMILES notation. Values joined by “and” are separate entries in the source; they are usually repeats but may differ in a detail not shown here. Equal values may be shown once. Read-outs that look alike come from different tables or passages of the source.

The test system of data set [1] is TSPO WT over-expressing 293T cells. The experiment in a line: Proliferation. Type of data set: cell-based, human. Particulars: 48 h, BrdU ELISA. Summed up:
(§1)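 Clonally selected 293T cells, lentivirally transduced with human TSPO WT or A147T, puromycin-selected, grown in DMEM with 10% FBS, 100 U ml−1 penicillin/streptomycin and 2 mM glutamine. BrdU labelled at 37 °C for 4 h, then detected by BrdU ELISA. Stopped with 1 M sulfuric acid and read at 450 nm. Normalised to vehicle controls; one-way ANOVA with Dunnett's test.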

For data set [2], the system named is TSPO A147T over-expressing 293T cells. The experiment in a line: Proliferation. The data set is classed as cell-based, human. Particulars: 48 h, BrdU ELISA. Summed up:
as §1

Data set [3] relates to TSPO A147T. Type of data set: binding, human. Particulars: fold discrimination (loss of affinity at TSPO A147T versus TSPO WT).
Data set [4] concerns the target TSPO. Particulars: read-out: Ki for the TSPO; cited from earlier work.
The target in data set [5] is TSPO A147T (Homo sapiens, UniProt P30536). The data set is classed as binding.
Sequence of TSPO A147T (Homo sapiens, UniProt P30536) (P30536 whole entry, stated change not applied): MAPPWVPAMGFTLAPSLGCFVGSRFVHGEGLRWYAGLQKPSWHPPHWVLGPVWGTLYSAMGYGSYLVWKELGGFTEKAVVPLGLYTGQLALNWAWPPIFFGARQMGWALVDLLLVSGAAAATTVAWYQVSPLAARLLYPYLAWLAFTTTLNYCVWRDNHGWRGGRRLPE
Data set [6] concerns TSPO. The conditions noted are these: cited from earlier work; for Fold reduction of affinity in LABs compared to HABs: brain tissue or lymphocytes.
Another data set deals with TSPO WT (Homo sapiens, UniProt P30536, T147A). The data set is classed as binding. The conditions noted are these: 3b versus 3a; 4b versus 4a.
Sequence of TSPO WT (P30536 whole entry T147A): as the sequence (P30536 whole entry, stated change not applied) above, with T147A counted along it
A further data set addresses rat TSPO. The conditions noted are these: read-out: Affinity commonly reported at the rat TSPO; cited from earlier work.
The conditions of data set [7]: cited from earlier work.

Regarding `CCN(CC)C(=O)Cc1c(-c2ccc(OC)cc2)nn2c(C)cc(C)nc12` [DPA-713], the “Effect on proliferation at 100 μM, TSPO WT cells” value in data set [1] is “did not significantly affect proliferation”. In addition, the “Effect on proliferation at 100 μM, TSPO A147T cells” value in data set [2] is reported as “did not significantly affect proliferation”.

As for `CCN(CC)C(=O)Cn1c2ccccc2c2cc(Br)ccc21` [Compound 4a, 2-(3-Bromo-9H-carbazole-9-yl)-N,N-diethylacetamide], the “TSPO A147T Ki/TSPO WT Ki” value in the data set with TSPO A147T [3] was determined as 5.

For `NC(=O)c1nc(-c2ccccc2)c2ccccc2n1` [4-phenyl quinazoline-2-carboxamide], the Ki at TSPO [4] is 0.5 nM.

Regarding `CCN(CC)C(=O)Cn1c2ccccc2c2cc(-c3ccc(OC)cc3)ccc21` [Compound 5c, N,N-Diethyl-2-(3-(4-methoxyphenyl)-9H-carbazole-9-yl)acetamide], the “Fold improved (higher) affinity at TSPO A147T than the comparator analogue” value on TSPO A147T [5] (4b versus 4a, 5c versus 3a) amounted to 2 ×.

Consider `COc1ccccc1CN(C(C)=O)c1cnccc1Oc1ccccc1` [PBR-28], for which the “Fold reduction of affinity in LABs compared to HABs” value in the data set with TSPO [6] was 55 fold.

As to `CCN(CC)C(=O)Cn1c2ccccc2c2cc(-c3ccccc3)ccc21` [Compound 5a, N,N-Diethyl-2-(3-phenyl-9H-carbazole-9-yl)acetamide], in the data set on TSPO A147T [3], the “TSPO A147T Ki/TSPO WT Ki” value was 5- to 6.

As to `CCN(Cc1ccccc1)C(=O)Cn1c2ccccc2c2ccccc21` [Compound 3b, N-Benzyl-2-(9H-carbazol-9-yl)-N-ethylacetamide], the “Fold lower affinity at TSPO WT than the N,N-diethylamide analogue” value at TSPO WT is reported as 3 ×. Also, at TSPO A147T [5] (3b versus 3a), the “Fold reduction in TSPO A147T affinity compared to 3a” value was found to be 2.6 ×. In data set [1], the “Effect on proliferation at 100 μM, TSPO WT cells” value is “did not significantly affect proliferation”. Further, in data set [2], the “Effect on proliferation at 100 μM, TSPO A147T cells” value is given as “did not significantly affect proliferation”.

As for `CCN(CC)C(=O)Cn1c2ccccc2c2ccccc21` [Compound 3a, 2-(9H-Carbazol-9-yl)-N,N-diethylacetamide], the “TSPO A147T Ki/TSPO WT Ki” value in the data set with TSPO A147T [3] was determined as 6.

Turning to `CCC(C)N(C)C(=O)c1cc2ccccc2c(-c2ccccc2Cl)n1` (centres unmarked) [PK 11195], the Ki at rat TSPO is 0.7 to 18 nM. Also, the In vivo bioavailability result in data set [7] was “poor in vivo bioavailability”.

With `CCN(Cc1ccccc1)C(=O)Cn1c(=O)n(C)c2cnc(-c3ccccc3)nc21` [XBD-173], the “TSPO A147T Ki/TSPO WT Ki” value in the data set on TSPO A147T [3] was 5 and 5- to 6. In addition, in the data set on TSPO [6], the “Fold reduction of affinity in LABs compared to HABs” value is 13 fold. Besides, the Ki at TSPO [6] (read-out: Affinity at LABs, LAB brain tissue) is 30.3 nM.
